Data taken from ChEMBL document CHEMBL1147969, “Synthesis of some novel heterocyclic compounds derived from diflunisal hydrazide as potential anti-infective and anti-inflammatory agents” (2007).
≈ marks a conversion by molar mass, not a printed value. Calls of active or inactive are those of the source.

What was measured:
Mus musculus [1] = assay: Antinociceptive activity against mouse assessed as paw withdrawal latency at 50 mg/kg, po after 60 mins by hot plate test; type: functional
Outline: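 Hot plate was set at 55 °C. Latency to jumping or hind-paw licking was recorded before and 60 min after oral dosing at 50 mg/kg, or vehicle, with a 30 s cutoff. Groups had at least eight mice each. Testing was done between 2:00 and 4:00 pm.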

Mus musculus [2] = assay: Antiinflammatory activity against BALB/c mouse assessed as inhibition of carrageenan-induced paw edema at 50 mg/kg, po after 4 hrs; type: functional
Outline: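 Mice were fasted on the last day (water only) and dosed by gavage at 50 mg/kg, suspended in 0.5% methyl cellulose; controls got vehicle, six mice per group. After 60 min, 0.5 mg/mL carrageenan in saline was injected subplantar into the right hind paw, with saline in the left. The right–left thickness difference was read by microcaliper at 4 h. % inhibition = (n−n0)/n×100 versus control.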

Proteus vulgaris [3] = assay: Antimicrobial activity against Proteus vulgaris KUKEM1329 by disk diffusion method at 300 ug/disc; type: functional
Outline: (§1)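 For broth microdilution, inocula came from 12 h broth cultures adjusted to 0.5 McFarland. Test agents in 10% DMSO were serially diluted twofold (7.8–500) in nutrient broth. Wells were shaken 20 s at 300 rpm and incubated 24 h. Clear wells were plated on nutrient agar to check growth. MIC was the lowest concentration inhibiting growth. Each compound was screened twice per organism.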

Sindbis virus [4] = assay: Antiviral activity against Sindbis virus-induced cytopathogenicity at 16 ug/mL; type: functional, organism-based
Proteus vulgaris [5] = assay: Antimicrobial activity against Proteus vulgaris A161 […]; type: functional; outline: as §1
Escherichia coli = assay: Antimicrobial activity against Escherichia coli A1 by microwell dilution method; type: functional; outline: as §1
Streptococcus pyogenes [6] = assay: Antimicrobial activity against Streptococcus pyogenes ATCC 176 by microwell dilution method; type: functional; outline: as §1
Streptococcus pyogenes [7] = assay: Antimicrobial activity against Streptococcus pyogenes KUKEM676 by disk diffusion method at 300 ug/disc; type: functional
Outline: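 Mueller-Hinton agar was spread with 10^8 CFU/mL bacteria. 6 mm discs held 300 per disc of test agent, with DMSO discs as negative controls. Plates were incubated 24 h, at 37 °C for clinical strains or 27 °C for plant-associated strains. Zone of inhibition diameter in mm was measured. Each assay was repeated twice.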

Aspergillus versicolor [8] = assay: Antifungal activity against Aspergillus variecolor at 300 ug/disc after 72 hrs by disk diffusion method; type: functional
Outline: (§2)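 Disc diffusion was run on potato dextrose agar seeded with 10^4 spore/mL. 6 mm discs each carried 300 per disc of test agent. DMSO-impregnated discs served as negative controls. Plates were incubated 72 h, at 27 °C for plant-associated isolates or 37 °C for clinical isolates. The read-out was inhibition zone diameter in mm. Each assay was repeated twice.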

Trichophyton benhamiae [9] = assay: Antifungal activity against Trichophyton mentagrophytes at 300 ug/disc after 72 hrs by disk diffusion method; type: functional, Arthroderma benhamiae; outline: as §2
Trichophyton rubrum [10] = assay: Antifungal activity against Trichophyton rubrum at 300 ug/disc after 72 hrs by disk diffusion method; type: functional; outline: as §2
Aspergillus flavus [11] = assay: Antifungal activity against Aspergillus flavus at 300 ug/disc after 72 hrs by disk diffusion method; type: functional; outline: as §2
Aspergillus versicolor [12] = assay: Antifungal activity against Aspergillus variecolor after 72 hrs by agar dilution method; type: functional
Outline: (§3)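 Fungal isolates were screened on agar dilution plates. Test agents in 10% DMSO were mixed into potato dextrose agar containing 0.5% v/v Tween 20, over a range of 7.8–500. Plates were spot-inoculated with 10^4 spore/mL and held 72 h, at 27 °C for plant isolates or 37 °C for clinical isolates. MIC was the lowest concentration with no growth. Each test was repeated at least twice.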

Enterococcus faecalis = assay: Antimicrobial activity against Enterococcus faecalis ATCC […] by microwell dilution method; type: functional; outline: as §1
Trichophyton benhamiae [13] = assay: Antifungal activity against Trichophyton mentagrophytes after 72 hrs by agar dilution method; type: functional, Arthroderma benhamiae; outline: as §3
Aspergillus flavus [14] = assay: Antifungal activity against Aspergillus flavus after 72 hrs by agar dilution method; type: functional; outline: as §3
Streptococcus pyogenes [15] = assay: Antimicrobial activity against Streptococcus pyogenes KUKEM676 by microwell dilution method; type: functional; outline: as §1
Streptococcus pyogenes [16] = assay: Antimicrobial activity against Streptococcus pyogenes KUKEM676 by disk diffusion method at 10 ug/disc; type: functional; conditions: read-out: IZ
Streptococcus pyogenes [17] = assay: Antimicrobial activity against Streptococcus pyogenes ATCC 176 by disk diffusion method at 10 ug/disc; type: functional; conditions: read-out: IZ
Proteus vulgaris [18] = assay: Antimicrobial activity against Proteus vulgaris A161 by disk diffusion method at 10 ug/disc; type: functional; conditions: read-out: IZ
Proteus vulgaris [19] = assay: Antimicrobial activity against Proteus vulgaris KUKEM1329 by disk diffusion method at 10 ug/disc; type: functional; conditions: read-out: IZ
Human alphaherpesvirus 1 [20] = assay: Antiviral activity against acyclovir resistant TK positive HSV1 KOS-induced cytopathogenicity at 16 ug/mL; type: functional, organism-based
Human alphaherpesvirus 1 [21] = assay: Antiviral activity against TK positive HSV1 KOS-induced cytopathogenicity at 16 ug/mL; type: functional, organism-based
Punta Toro virus = assay: Antiviral activity against Punta Toro virus-induced cytopathogenicity at 16 ug/mL; type: functional, organism-based
Coxsackievirus B4 = assay: Antiviral activity against Coxsackie virus B4-induced cytopathogenicity at 16 ug/mL; type: functional, organism-based
Sindbis virus [22] = assay: Antiviral activity against Sindbis virus-induced cytopathogenicity at 9.6 ug/mL; type: functional, organism-based
Trichophyton rubrum [23] = assay: Antifungal activity against Trichophyton rubrum after 72 hrs by agar dilution method; type: functional; outline: as §3
Human alphaherpesvirus 2 = assay: Antiviral activity against HSV2-induced cytopathogenicity at 16 ug/mL; type: functional, organism-based

## COc1ccc(Nc2nnc(-c3cc(-c4ccc(F)cc4F)ccc3O)s2)cc1
Mus musculus [1]
  Paw withdrawal latency: 19.2 s
Mus musculus [2]
  inhibition in vivo at 50 mg/kg: 55.3%

## Oc1ccc(-c2ccc(F)cc2F)cc1-c1nnc(Nc2ccccc2)o1
Mus musculus [1]
  Paw withdrawal latency: 12 s
Mus musculus [2]
  inhibition in vivo at 50 mg/kg: 39.5%

## Oc1ccc(-c2ccc(F)cc2F)cc1-c1nnc(NC2CCCCC2)o1
Mus musculus [1]
  Paw withdrawal latency: 12 s
Mus musculus [2]
  inhibition in vivo at 50 mg/kg: 23.8%

## CNc1nnc(-c2cc(-c3ccc(F)cc3F)ccc2O)o1
Mus musculus [1]
  Paw withdrawal latency: 10.9 s
Mus musculus [2]
  inhibition in vivo at 50 mg/kg: 41.4%

## Cc1ccc(Nc2nnc(-c3cc(-c4ccc(F)cc4F)ccc3O)o2)cc1
Mus musculus [1]
  Paw withdrawal latency: 11.1 s
Mus musculus [2]
  inhibition in vivo at 50 mg/kg: 33.8%

## Cc1ccc(-n2c(-c3cc(-c4ccc(F)cc4F)ccc3O)n[nH]c2=S)cc1
Mus musculus [1]
  Paw withdrawal latency: 14.2 s
Mus musculus [2]
  inhibition in vivo at 50 mg/kg: 51.6%

## Oc1ccc(-c2ccc(F)cc2F)cc1-c1n[nH]c(=S)n1C1CCCCC1
Proteus vulgaris [3]
  inhibition zone (IZ): 12 mm
Mus musculus [1]
  Paw withdrawal latency: 13.2 s
Sindbis virus [4]
  Activity: Active
Mus musculus [2]
  inhibition in vivo at 50 mg/kg: 64.4%
Proteus vulgaris [5]
  inhibition zone (IZ): 10 mm

## O=C(O)c1cc(-c2ccc(F)cc2F)ccc1O [DIFLUNISAL]
Mus musculus [1]
  Paw withdrawal latency: 19.1 s
Mus musculus [2]
  inhibition in vivo at 50 mg/kg: 24.2%

## Oc1ccc(-c2ccc(F)cc2F)cc1-c1nnc(Nc2ccccc2)s1
Proteus vulgaris [3]
  inhibition zone (IZ): 16 mm
Escherichia coli
  inhibition zone (IZ): 16 mm
Mus musculus [1]
  Paw withdrawal latency: 16.5 s
Mus musculus [2]
  inhibition in vivo at 50 mg/kg: 43%
Streptococcus pyogenes [6]
  inhibition zone (IZ): 18 mm
Proteus vulgaris [5]
  inhibition zone (IZ): 14 mm

## CO/N=C(\C(=O)N[C@@H]1C(=O)N2C(C(=O)[O-])=C(C[N+]3(C)CCCC3)CS[C@H]12)c1csc(N)n1 [CEFEPIME]
Streptococcus pyogenes [7]
  MIC: 31.2 µg/mL (≈ 65 µM)

## CCN[C@@H]1C[C@H](N)[C@@H](O[C@H]2OC(CN)=CC[C@H]2N)[C@H](O)[C@H]1O[C@H]1OC[C@](C)(O)[C@H](NC)[C@H]1O [NETILMICIN]
Aspergillus versicolor [8]
  MIC: 62.5 µg/mL (≈ 131 µM)
Trichophyton benhamiae [9]
  MIC: 31.2 µg/mL (≈ 65.7 µM)
Trichophyton rubrum [10]
  MIC: 15.6 µg/mL (≈ 32.8 µM)
Aspergillus flavus [11]
  MIC: 15.6 µg/mL (≈ 32.8 µM)

## C=CCn1c(-c2cc(-c3ccc(F)cc3F)ccc2O)n[nH]c1=S
Proteus vulgaris [3]
  inhibition zone (IZ): 9 mm
Aspergillus versicolor [12]
  inhibition zone (IZ): 10 mm
Escherichia coli
  inhibition zone (IZ): 12 mm
Enterococcus faecalis
  inhibition zone (IZ): 10 mm
Aspergillus versicolor [8]
  MIC: 62.5 µg/mL (≈ 181 µM)
Trichophyton benhamiae [9]
  MIC: 31.2 µg/mL (≈ 90.5 µM)
Mus musculus [1]
  Paw withdrawal latency: 16.8 s
Trichophyton benhamiae [13]
  inhibition zone (IZ): 14 mm
Mus musculus [2]
  inhibition in vivo at 50 mg/kg: 73%
Streptococcus pyogenes [6]
  inhibition zone (IZ): 12 mm
Aspergillus flavus [11]
  MIC: 31.2 µg/mL (≈ 90.5 µM)
Proteus vulgaris [5]
  inhibition zone (IZ): 10 mm
Aspergillus flavus [14]
  inhibition zone (IZ): 14 mm
Streptococcus pyogenes [7]
  MIC: 62.2 µg/mL (≈ 180 µM)
Streptococcus pyogenes [15]
  inhibition zone (IZ): 14 mm

## CC1COc2c(N3CCN(C)CC3)c(F)cc3c(=O)c(C(=O)O)cn1c23 (configuration not stated) [OFLOXACIN]
Streptococcus pyogenes [16]
  zone of inhibition at 10 µg/disc: 13 mm
Streptococcus pyogenes [17]
  zone of inhibition at 10 µg/disc: 10 mm
Proteus vulgaris [18]
  zone of inhibition at 10 µg/disc: 12 mm
Proteus vulgaris [19]
  zone of inhibition at 10 µg/disc: 13 mm

## C=CCNc1nnc(-c2cc(-c3ccc(F)cc3F)ccc2O)s1
Human alphaherpesvirus 1 [20]
  Activity: Active
Mus musculus [1]
  Paw withdrawal latency: 13.9 s
Sindbis virus [4]
  Activity: Active
Human alphaherpesvirus 1 [21]
  Activity: Active
Punta Toro virus
  Activity: Active
Mus musculus [2]
  inhibition in vivo at 50 mg/kg: 57.2%
Coxsackievirus B4
  Activity: Active

## Cc1ccc(Nc2nnc(-c3cc(-c4ccc(F)cc4F)ccc3O)s2)cc1
Mus musculus [1]
  Paw withdrawal latency: 14.5 s
Mus musculus [2]
  inhibition in vivo at 50 mg/kg: 43.5%

## Oc1ccc(-c2ccc(F)cc2F)cc1-c1n[nH]c(=S)n1-c1ccccc1
Mus musculus [1]
  Paw withdrawal latency: 16 s
Human alphaherpesvirus 1 [21]
  Activity: Active
Mus musculus [2]
  inhibition in vivo at 50 mg/kg: 36.3%

## CCNc1nnc(-c2cc(-c3ccc(F)cc3F)ccc2O)s1
Mus musculus [1]
  Paw withdrawal latency: 13.5 s
Mus musculus [2]
  inhibition in vivo at 50 mg/kg: 50.2%

## CNc1nnc(-c2cc(-c3ccc(F)cc3F)ccc2O)s1
Sindbis virus [22]
  Activity: Active
Human alphaherpesvirus 1 [20]
  Activity: Active
Mus musculus [1]
  Paw withdrawal latency: 13.5 s
Sindbis virus [4]
  Activity: Active
Human alphaherpesvirus 1 [21]
  Activity: Active
Punta Toro virus
  Activity: Active
Mus musculus [2]
  inhibition in vivo at 50 mg/kg: 45.4%
Coxsackievirus B4
  Activity: Active

## CCn1c(-c2cc(-c3ccc(F)cc3F)ccc2O)n[nH]c1=S
Proteus vulgaris [3]
  inhibition zone (IZ): 9 mm
Aspergillus versicolor [12]
  inhibition zone (IZ): 14 mm
Aspergillus versicolor [8]
  MIC: 31.2 µg/mL (≈ 93.7 µM)
Mus musculus [1]
  Paw withdrawal latency: 17.1 s
Mus musculus [2]
  inhibition in vivo at 50 mg/kg: 46.2%
Trichophyton rubrum [10]
  MIC: 15.2 µg/mL (≈ 45.7 µM)
Trichophyton rubrum [23]
  inhibition zone (IZ): 16 mm
Aspergillus flavus [11]
  MIC: 31.2 µg/mL (≈ 93.7 µM)
Proteus vulgaris [5]
  inhibition zone (IZ): 9 mm
Aspergillus flavus [14]
  inhibition zone (IZ): 16 mm
Coxsackievirus B4
  Activity: Active

## C=CCNc1nnc(-c2cc(-c3ccc(F)cc3F)ccc2O)o1
Mus musculus [1]
  Paw withdrawal latency: 9.8 s
Mus musculus [2]
  inhibition in vivo at 50 mg/kg: 36.6%
Human alphaherpesvirus 2
  Activity: Active

## COc1ccc(-n2c(-c3cc(-c4ccc(F)cc4F)ccc3O)n[nH]c2=S)cc1
Proteus vulgaris [3]
  inhibition zone (IZ): 10 mm
Enterococcus faecalis
  inhibition zone (IZ): 12 mm
Mus musculus [1]
  Paw withdrawal latency: 15 s
Mus musculus [2]
  inhibition in vivo at 50 mg/kg: 53.5%
Streptococcus pyogenes [6]
  inhibition zone (IZ): 10 mm
Streptococcus pyogenes [7]
  MIC: 125 µg/mL (≈ 304 µM)
Streptococcus pyogenes [15]
  inhibition zone (IZ): 9 mm

## CCNc1nnc(-c2cc(-c3ccc(F)cc3F)ccc2O)o1
Mus musculus [1]
  Paw withdrawal latency: 11 s
Mus musculus [2]
  inhibition in vivo at 50 mg/kg: 36.8%

## COc1ccc(Nc2nnc(-c3cc(-c4ccc(F)cc4F)ccc3O)o2)cc1
Mus musculus [1]
  Paw withdrawal latency: 12 s
Mus musculus [2]
  inhibition in vivo at 50 mg/kg: 35.3%

## Cn1c(-c2cc(-c3ccc(F)cc3F)ccc2O)n[nH]c1=S
Proteus vulgaris [3]
  inhibition zone (IZ): 8 mm
Mus musculus [1]
  Paw withdrawal latency: 16.4 s
Mus musculus [2]
  inhibition in vivo at 50 mg/kg: 56.9%
Proteus vulgaris [5]
  inhibition zone (IZ): 10 mm

## Oc1ccc(-c2ccc(F)cc2F)cc1-c1nnc(NC2CCCCC2)s1
Mus musculus [1]
  Paw withdrawal latency: 12.5 s
Mus musculus [2]
  inhibition in vivo at 50 mg/kg: 41.4%
